In paper PMC12353801 (Nature Medicine, 2025):

Experiments:
healthy individuals = conditions: phase 0 and 1 trials; cited from earlier work
patients with IPF [1] = assay: Phase 2a trial: treatment-emergent adverse events; type: in vivo, human; conditions: for percentage of patients who have at least one treatment-emergent adverse event / AEs considered to be treatment related / AEs leading to treatment discontinuation / Any AE / Liver function: ALT increase / Liver function: AST increase / Liver function: Liver injury / SAEs considered to be treatment related / SAEs resulting in death / SAEs, grade ≥3: 12 weeks; for AEs considered to be treatment related / AEs leading to treatment discontinuation / Any AE / Liver function: ALT increase / Liver function: AST increase / Liver function: Liver injury / SAEs considered to be treatment related / SAEs resulting in death / SAEs, grade ≥3: n = 18
serum proteins = assay: Olink Explore 3072 proteomic profiling of patient serum; type: in vivo, human; conditions: for number of serum proteins significantly changing with treatment: Benjamini–Hochberg-adjusted P value <0.1
In short: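 Serum was sampled at baseline and weeks 2, 4, 8 and 12 and profiled on the Olink Explore 3072 panel as NPX. Dose effects were fitted per protein with a generalized linear mixed model: NPX ~ treatment + visit + treatment:visit + (1|patient). Baseline-to-week-12 change was tested by two-sided paired t-test. P values were BH-adjusted, with significance at adjusted P < 0.1.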

[2] = Pharmacokinetics of rentosertib in blood plasma of patients with IPF; type: in vivo, human
patients with IPF [3] = assay: Phase 2a trial: acute exacerbations of IPF and days hospitalized; type: in vivo, human; conditions: 60 mg QD
In short: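 Acute IPF exacerbations, and days in hospital after each, were recorded from week 0 through week 12 in IPF patients. Patients received oral dosing (30 mg QD, 30 mg BID or 60 mg QD) or placebo QD alongside standard of care. Adverse events were monitored throughout treatment and for 1 week after the last dose.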

patients with IPF [4] = assay: Phase 2a trial: change in forced vital capacity; type: in vivo, human
In short: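 This was a double-blind, 1:1:1:1 randomized trial of oral 30 mg QD, 30 mg BID or 60 mg QD against placebo QD for 12 weeks on standard of care. Spirometry to 2019 ATS/ERS criteria, on central SpiroSphere devices or on unchanged local equipment, was done at baseline and week 12. Analysis used ANCOVA (treatment fixed, baseline covariate) with multiple imputation for missing week-12 data, two-sided, intent-to-treat.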

## CC(C)n1cnc(-c2ccc(F)cc2)c1-c1ncc(C(=O)Nc2ccc(N3CCN(C)CC3)cc2)[nH]1 [rentosertib]
Healthy individuals
  pharmacokinetic (PK) profile, overall: favorable pharmacokinetic (PK) profile
  safety and tolerability, overall: safe and well tolerated
Patients with IPF [1]; 30 mg BID, 1 patient
  TEAE: alanine aminotransferase (ALT) increase: 5.6%
Patients with IPF [1]; 30 mg BID, 2/18
  treatment-related SAEs: 11.1%
Patients with IPF [1]; 30 mg BID, 3 patients
  TEAE: diarrhea: 16.7%
Patients with IPF [1]; 30 mg BID, 4/18
  treatment discontinued for AEs due to liver injury or dysfunction: 22.2%
Patients with IPF [1]; 30 mg BID, 4 patients
  TEAE: hepatic function abnormal: 22.2%
Patients with IPF [1]; 30 mg BID, 5 patients
  TEAE: hypokalemia: 27.8%
Patients with IPF [1]; 30 mg BID, 11/18
  Treatment-related AEs: 61.1%
Patients with IPF [1]; 30 mg BID, n = 15/18
  percentage of patients who have at least one treatment-emergent adverse event: 83.3%
Patients with IPF [1]; 30 mg BID
  AEs considered to be treatment related: 11 (61.1) no. (%)
  AEs leading to treatment discontinuation: 5 (27.8) no. (%)
  Any AE: 15 (83.3) no. (%)
  Liver function: ALT increase: 0 (0) no. (%)
  Liver function: AST increase: 0 (0) no. (%)
  Liver function: Liver injury: 2 (11.1) no. (%)
  SAEs considered to be treatment related: 2 (11.1) no. (%)
  SAEs resulting in death: 1 (5.6) no. (%)
  SAEs, grade ≥3: 4 (22.2) no. (%)
Patients with IPF [1]; 30 mg QD, 0/18
  treatment discontinued for AEs due to liver injury or dysfunction: 0%
Patients with IPF [1]; 30 mg QD, 30 mg BID and 60 mg QD over 12 weeks
  safety and tolerability, overall: safe and well tolerated
Patients with IPF [1]; 30 mg QD, 1/18
  treatment-related SAEs: 5.6%
Patients with IPF [1]; 30 mg QD, 1 patient
  TEAE: alanine aminotransferase (ALT) increase: 5.6%
Patients with IPF [1]; 30 mg QD, 2 patients
  TEAE: diarrhea: 11.1%
  TEAE: hepatic function abnormal: 11.1%
Patients with IPF [1]; 30 mg QD, 3 patients
  TEAE: hypokalemia: 16.7%
Patients with IPF [1]; 30 mg QD, 9/18
  Treatment-related AEs: 50.0%
Patients with IPF [1]; 30 mg QD, n = 13/18
  percentage of patients who have at least one treatment-emergent adverse event: 72.2%
Patients with IPF [1]; 30 mg QD
  AEs considered to be treatment related: 9 (50.0) no. (%)
  AEs leading to treatment discontinuation: 1 (5.6) no. (%)
  Any AE: 13 (72.2) no. (%)
  Liver function: ALT increase: 0 (0) no. (%)
  Liver function: AST increase: 0 (0) no. (%)
  Liver function: Liver injury: 0 (0) no. (%)
  SAEs considered to be treatment related: 1 (5.6) no. (%)
  SAEs resulting in death: 0 (0) no. (%)
  SAEs, grade ≥3: 2 (11.1) no. (%)
Patients with IPF [1]; 60 mg QD
  TEAE: alanine aminotransferase (ALT) increase: 33.3%
  AEs considered to be treatment related: 14 (77.8) no. (%)
  AEs leading to treatment discontinuation: 4 (22.2) no. (%)
  Any AE: 15 (83.3) no. (%)
  Liver function: ALT increase: 1 (5.6) no. (%)
  Liver function: AST increase: 1 (5.6) no. (%)
  Liver function: Liver injury: 1 (5.6) no. (%)
  SAEs considered to be treatment related: 2 (11.1) no. (%)
  SAEs resulting in death: 0 (0) no. (%)
  SAEs, grade ≥3: 7 (38.9) no. (%)
Patients with IPF [1]; 60 mg QD, 2/18
  treatment-related SAEs: 11.1%
Patients with IPF [1]; 60 mg QD, 3/18
  treatment discontinued for AEs due to liver injury or dysfunction: 17%
Patients with IPF [1]; 60 mg QD, 5 patients
  TEAE: diarrhea: 27.8%
Patients with IPF [1]; 60 mg QD, n = 15/18
  percentage of patients who have at least one treatment-emergent adverse event: 83.3%
Patients with IPF [1]; 60 mg QD, 14/18
  Treatment-related AEs: 77.8%
Serum proteins; 30 mg BID
  number of significantly altered proteins from baseline to week 12: 39
Serum proteins; 30 mg QD
  number of significantly altered proteins from baseline to week 12: 0
Serum proteins; 60 mg QD
  number of significantly altered proteins from baseline to week 12: 115
Serum proteins; week 2, linear regression
  number of serum proteins significantly changing with treatment: 20
Serum proteins; week 4, linear regression
  number of serum proteins significantly changing with treatment: 82
Serum proteins; week 12, linear regression
  number of serum proteins significantly changing with treatment: 192
[2]; 30 mg BID, week 0 (first dose)
  AUC0–t, arithmetic mean: 315 h/ng/mL
[2]; 30 mg BID, week 12 (EOT)
  AUC0–t, arithmetic mean: 1,390 h ng^−1 ml^−1
[2]; 30 mg QD, 30 mg BID, 60 mg QD, single and multiple doses
  time of peak plasma concentration after administration: 1 h
[2]; 30 mg QD, week 0 (first dose)
  AUC0–t, arithmetic mean: 553 h/ng/mL
[2]; 30 mg QD, week 12 (EOT)
  AUC0–t, arithmetic mean: 788 h/ng/mL
[2]; 60 mg QD, week 0 (first dose)
  AUC0–t, arithmetic mean: 1,630 h ng^−1 ml^−1
[2]; 60 mg QD, week 12 (EOT)
  AUC0–t, arithmetic mean: 3,450 h ng^−1 ml^−1
[2]; by week 12
  drug accumulation: no obvious drug accumulation
[2]; multiple doses
  steady state achieved: 2 week
Patients with IPF [3]
  Number of days hospitalized for acute IPF exacerbations, Mean (SD): 23.3 days
Patients with IPF [3]; three patients
  patients who experienced acute exacerbation of IPF (AE-IPF): 16.7%
Patients with IPF [4]; 30 mg BID
  Absolute change in FVC from baseline after 12 weeks, mean (95% CI): +19.7 ml
Patients with IPF [4]; 30 mg QD
  Absolute change in FVC from baseline after 12 weeks, mean (95% CI): -27.0 mL
Patients with IPF [4]; 60 mg QD
  Absolute change in FVC from baseline after 12 weeks, mean (95% CI): +98.4 ml
Patients with IPF [4]; 60 mg QD, 12 weeks, not concurrently taking SOC antifibrotic therapy
  Change in FVC - No SOC: FVC change from baseline (95% CI): +187.8 mL
